By pIC50 is commonly meant −log10 of the IC50, conventionally taken in molar units. Higher therefore signals a small IC50.

The source of these data is PMC3182555 (Nature chemical biology, 2011).

pIC50: −log10 of the molar value.

The target in test [1] is T1, β2-microglobulin (β2m) (Homo sapiens, UniProt P61769). In words: ESI-IMS-MS of non-covalent complexes. It is filed as binding.
In test [2] the target is T1, β2-microglobulin (β2m). In words: ESI-IMS-MS of non-covalent complexes. Type of test: biochemical. Put shortly:
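45 μM β2m at pH 2.5 with test compound (0–1125 μM), shaken at 600 rpm, 25 °C, 48 h, three or more replicates pooled. Spun at 16,300x g for 30 min. Supernatant run on SDS-PAGE, and bands quantified as percent soluble protein versus compound:β2m molar ratio. Binding: 38 μM β2m, 10 mM ammonium formate pH 2.5, 40 or 400 μM compound, 10% acetonitrile, ESI-IMS-MS at 70 V cone.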

T1 sequence (P61769 21-119): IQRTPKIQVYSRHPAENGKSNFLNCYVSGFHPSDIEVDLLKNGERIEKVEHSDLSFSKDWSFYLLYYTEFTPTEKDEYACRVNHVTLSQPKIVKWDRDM

For `CO[C@H]1/C=C/O[C@@]2(C)Oc3c(C)c(O)c4c(O)c(c5c(nc6cc(C)ccn65)c4c3C2=O)NC(=O)/C(C)=C\C=C\[C@H](C)[C@H](O)[C@@H](C)[C@@H](O)[C@@H](C)[C@H](OC(C)=O)[C@@H]1C` [rifaximin], the “ESI-IMS-MS of non-covalent complexes” value in test [1] was “Instead, only the most compact conformer shows binding to this ligand (Figure 4c)”. In turn, `CO[C@H]1/C=C/O[C@@]2(C)Oc3c(C)c(O)c4c(O)c(cc(O)c4c3C2=O)NC(=O)/C(C)=C\C=C\[C@H](C)[C@H](O)[C@@H](C)[C@@H](O)[C@@H](C)[C@H](OC(C)=O)[C@@H]1C` [rifamycin SV] gave a pIC50 in test [2] of around 3.52.
